# According to ChEMBL document CHEMBL4680311, “Synthesis, characterization, in vitro SAR study, and preliminary in vivo toxicity evaluation of naphthylmethyl substituted bis-imidazolium salts” (Bioorg Med Chem, 2021):
# Key:
# NCI-H460 [1] = test: Cytotoxicity against human NCI-H460 cells assessed as cell growth inhibition measured after 72 hrs by MTT assay; type: functional, cell-based; details: NCI-H460, 72 h
# Summary of the method: (§1)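 Cells kept in RPMI 1640 with 10% FBS at 37 °C, 5% CO₂, passaged every 2–3 days; grown to confluence, seeded at 5,000–7,000 cells/well depending on line, incubated 24 h. Compounds dissolved in 1% DMSO, diluted in medium to 1, 4, 16, 32 μM (6 replicates each), 72 h exposure. MTT 3–4 h, medium aspirated, DMSO added, 15 min, OD 540 nm; IC50 relative to untreated cells.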
# NCI-H1975 = test: Cytotoxicity against human NCI-H1975 cells assessed as cell growth inhibition measured after 72 hrs by MTT assay; type: functional, cell-based; details: NCI-H1975, 72 h; summary of the method: as §1
# HCC827 = test: Cytotoxicity against human HCC827 cells assessed as cell growth inhibition measured after 72 hrs by MTT assay; type: functional, cell-based; details: HCC827, 72 h; summary of the method: as §1
# A549 [2] = test: Cytotoxicity against human A549 cells assessed as cell growth inhibition measured after 72 hrs by MTT assay; type: functional, cell-based; details: A549, 72 h; summary of the method: as §1
# A549 [3] = test: Antiproliferative activity against human A549/ATCC cells assessed as cell growth at 10 uM incubated for 48 hrs by sulforhodamine B assay relative to control; type: functional; details: read-out: Activity
# Summary of the method: (§2)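 NCI DTP NCI-60 one-dose screen on the NSCLC panel. Cells were seeded at densities set by doubling rate and incubated 24 h. They were then exposed to a single 10 μM dose for 48 h. Each value is a growth percentage relative to the initial cell population: positive means net growth, negative means net cell kill.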
# EKVX [4] = test: Antiproliferative activity against human EKVX cells assessed as cell growth at 10 uM incubated for 48 hrs by sulforhodamine B assay relative to control; type: functional; details: read-out: Activity; summary of the method: as §2
# HOP-62 [5] = test: Antiproliferative activity against human HOP-62 cells assessed as cell growth at 10 uM incubated for 48 hrs by sulforhodamine B assay relative to control; type: functional; details: read-out: Activity; summary of the method: as §2
# HOP-92 [6] = test: Antiproliferative activity against human HOP-92 cells assessed as cell growth at 10 uM incubated for 48 hrs by sulforhodamine B assay relative to control; type: functional; details: read-out: Activity; summary of the method: as §2
# NCI-H226 [7] = test: Antiproliferative activity against human NCI-H226 cells assessed as cell growth at 10 uM incubated for 48 hrs by sulforhodamine B assay relative to control; type: functional; details: read-out: Activity; summary of the method: as §2
# NCI-H23 [8] = test: Antiproliferative activity against human NCI-H23 cells assessed as cell growth at 10 uM incubated for 48 hrs by sulforhodamine B assay relative to control; type: functional; details: read-out: Activity; summary of the method: as §2
# NCI-H322M [9] = test: Antiproliferative activity against human NCI-H322M cells assessed as cell growth at 10 uM incubated for 48 hrs by sulforhodamine B assay relative to control; type: functional; details: read-out: Activity; summary of the method: as §2
# NCI-H460 [10] = test: Antiproliferative activity against human NCI-H460 cells assessed as cell growth at 10 uM incubated for 48 hrs by sulforhodamine B assay relative to control; type: functional; details: read-out: Activity; summary of the method: as §2
# A549 [11] = test: Growth inhibition of human A549/ATCC cells incubated for 48 hrs by sulforhodamine B assay; type: functional; details: for CC50: read-out: LC50 (the source's name)
# Summary of the method: (§3)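 NCI DTP NCI-60 five-dose screen, same procedure as the one-dose assay: 24 h preincubation, then 48 h exposure. Five tenfold-spaced concentrations were used, from 100 μM to 10 nM or from 25 μM to 2.5 nM depending on compound. GI50, TGI and LC50 were read from growth-percentage curves relative to control cells.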
# EKVX [12] = test: Growth inhibition of human EKVX cells incubated for 48 hrs by sulforhodamine B assay; type: functional; summary of the method: as §3
# HOP-62 [13] = test: Growth inhibition of human HOP-62 cells incubated for 48 hrs by sulforhodamine B assay; type: functional; summary of the method: as §3
# HOP-92 [14] = test: Growth inhibition of human HOP-92 cells incubated for 48 hrs by sulforhodamine B assay; type: functional; summary of the method: as §3
# NCI-H226 [15] = test: Growth inhibition of human NCI-H226 cells incubated for 48 hrs by sulforhodamine B assay; type: functional; summary of the method: as §3
# NCI-H23 [16] = test: Growth inhibition of human NCI-H23 cells incubated for 48 hrs by sulforhodamine B assay; type: functional; summary of the method: as §3
# NCI-H322M [17] = test: Growth inhibition of human NCI-H322M cells incubated for 48 hrs by sulforhodamine B assay; type: functional; summary of the method: as §3
# NCI-H460 [18] = test: Growth inhibition of human NCI-H460 cells incubated for 48 hrs by sulforhodamine B assay; type: functional; summary of the method: as §3
# NCI-H522 [19] = test: Growth inhibition of human NCI-H522 cells incubated for 48 hrs by sulforhodamine B assay; type: functional; details: for CC50: read-out: LC50 (the source's name); summary of the method: as §3
# [20] = Toxicity in C57BL/6 mouse assessed as body weight loss at 20 mg/kg, ip administered on day 0, 7, 14 and 29 relative to control; type: organism-based; details: in vivo, 96 h, time 4 day
# Summary of the method: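 Male C57BL/6 mice, 8 weeks old, acclimated 5 days, 12 h light/dark, 3 per cage, n = 3. Mice got 100 μL of 4 mg/mL drug in 20% 2-HPβCD in sterile PBS, about 20 mg/kg assuming 20 g, IP on days 0, 7, 14 and 29 (1 h before sacrifice). Vehicle mice were dosed IP on days 0, 7, 14, 21, 25 and 29. Weight and behaviour were checked daily; sacrifice was on day 29.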
# [21] = Toxicity in C57BL/6 mouse assessed as body weight loss recovery measured after second and third injection at 20 mg/kg, ip administered on day 0, 7, 14 and 29 relative to control; type: organism-based; details: in vivo, 96 h, time 4 day
# Summary of the method: (§4)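 Male C57BL/6 mice, eight weeks old, acclimated 5 days, 3 per cage, 12 h light/dark, food and water ad libitum. IP injection of 100 μL of a 4 mg/mL solution in 20% 2-HPβCD sterile PBS (~20 mg/kg assuming 20 g mouse) on days 0, 7, 14, 29. Vehicle mice got 2-HPβCD on days 0, 7, 14, 21, 25, 29. Weighed and observed daily; sacrificed day 29.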
# [22] = Toxicity in C57BL/6 mouse assessed as body weight gain at 20 mg/kg, ip administered on day 0, 7, 14 and 29; type: organism-based; details: in vivo, 96 h, time 4 day; summary of the method: as §4
# [23] = Toxicity in C57BL/6 mouse assessed as body weight loss measured on day 6 at 20 mg/kg, ip administered on day 0, 7, 14 and 29; details: in vivo
# NCI-H522 [24] = test: Antiproliferative activity against human NCI-H522 cells assessed as cell growth at 10 uM incubated for 48 hrs by sulforhodamine B assay relative to control; type: functional; details: read-out: Activity; summary of the method: as §2
smiles,measurement,setting,value
[Br-].[Br-].c1ccc2cc(Cn3cc[n+](CCCCCCCCCCn4cc[n+](Cc5ccc6ccccc6c5)c4)c3)ccc2c1,IC50,NCI-H460 [1],< 1 µM
same,IC50,NCI-H1975,2 µM
same,IC50,HCC827,7 µM
same,IC50,A549 [2],< 1 µM
same,growth at 10 µM,A549 [3],18.6%
same,growth at 10 µM,EKVX [4],13.7%
same,growth at 10 µM,HOP-62 [5],-4.86%
same,growth at 10 µM,HOP-92 [6],-23.6%
same,growth at 10 µM,NCI-H226 [7],39.5%
same,growth at 10 µM,NCI-H23 [8],5.67%
same,growth at 10 µM,NCI-H322M [9],34.5%
same,growth at 10 µM,NCI-H460 [10],11%
same,CC50,A549 [11],50.3 µM
same,GI50,EKVX [12],0.442 µM
same,LC50,EKVX [12],58.4 µM
same,GI50,HOP-62 [13],1.09 µM
same,LC50 (concentration giving 50% net cell kill),HOP-62 [13],44.5 µM
same,GI50,HOP-92 [14],0.396 µM
same,LC50 (concentration giving 50% net cell kill),HOP-92 [14],15.2 µM
same,GI50,NCI-H226 [15],0.918 µM
same,LC50,NCI-H226 [15],> 100 µM
same,TGI,NCI-H226 [15],13.6 µM
same,GI50,NCI-H23 [16],0.445 µM
same,LC50,NCI-H23 [16],39.9 µM
same,GI50,NCI-H322M [17],3.55 µM
same,LC50 (concentration giving 50% net cell kill),NCI-H322M [17],48.1 µM
same,TGI,NCI-H322M [17],18.4 µM
same,GI50,NCI-H460 [18],0.376 µM
same,LC50 (concentration giving 50% net cell kill),NCI-H460 [18],45.9 µM
same,TGI,NCI-H460 [18],10.1 µM
same,GI50,NCI-H522 [19],0.436 µM
same,CC50,NCI-H522 [19],5.95 µM
same,Activity,[20],4%
same,Activity,[21],Toxic
same,Activity,[22],Toxic
same,body weight loss at 96 h,[23],10%
c1ccc2cc(Cn3cc[n+](Cc4ccc5ccccc5c4)c3)ccc2c1,IC50,NCI-H460 [1],4 µM
same,IC50,NCI-H1975,6 µM
same,IC50,HCC827,9 µM
c1ccc2cc(Cn3cc[n+](CCCCCCCCCCCCn4cc[n+](Cc5ccc6ccccc6c5)c4)c3)ccc2c1,IC50,NCI-H460 [1],< 1 µM
same,IC50,NCI-H1975,< 1 µM
same,IC50,HCC827,4 µM
same,IC50,A549 [2],< 1 µM
same,growth at 10 µM,A549 [3],-74.2%
same,growth at 10 µM,EKVX [4],-62.6%
same,growth at 10 µM,HOP-62 [5],-58%
same,growth at 10 µM,HOP-92 [6],-68.2%
same,growth at 10 µM,NCI-H226 [7],-42.1%
same,growth at 10 µM,NCI-H23 [8],-80.3%
same,growth at 10 µM,NCI-H322M [9],-18.4%
same,GI50,A549 [11],0.744 µM
same,CC50,A549 [11],14.2 µM
same,GI50,EKVX [12],0.893 µM
same,LC50,EKVX [12],20.8 µM
same,GI50,HOP-62 [13],0.815 µM
same,LC50 (concentration giving 50% net cell kill),HOP-62 [13],12.2 µM
same,GI50,HOP-92 [14],0.5 µM
same,LC50 (concentration giving 50% net cell kill),HOP-92 [14],7.29 µM
same,GI50,NCI-H226 [15],0.984 µM
same,LC50,NCI-H226 [15],> 25 µM
same,TGI,NCI-H226 [15],5.52 µM
same,GI50,NCI-H23 [16],0.722 µM
same,LC50,NCI-H23 [16],11.2 µM
same,GI50,NCI-H322M [17],0.859 µM
same,LC50 (concentration giving 50% net cell kill),NCI-H322M [17],10.4 µM
same,TGI,NCI-H322M [17],3.9 µM
same,GI50,NCI-H460 [18],0.814 µM
same,LC50 (concentration giving 50% net cell kill),NCI-H460 [18],14.6 µM
same,TGI,NCI-H460 [18],2.96 µM
same,GI50,NCI-H522 [19],0.47 µM
same,CC50,NCI-H522 [19],9.89 µM
c1ccc2cc(Cn3cc[n+](Cn4cc[n+](Cc5ccc6ccccc6c5)c4)c3)ccc2c1,IC50,NCI-H460 [1],16 µM
same,IC50,NCI-H1975,> 30 µM
same,IC50,HCC827,> 30 µM
same,IC50,A549 [2],> 30 µM
same,growth at 10 µM,A549 [3],70.8%
same,growth at 10 µM,EKVX [4],89.4%
same,growth at 10 µM,HOP-62 [5],84.2%
same,growth at 10 µM,HOP-92 [6],67%
same,growth at 10 µM,NCI-H226 [7],92.6%
same,growth at 10 µM,NCI-H23 [8],88.3%
same,growth at 10 µM,NCI-H322M [9],87.6%
same,growth at 10 µM,NCI-H522 [24],51%
c1ccc2cc(Cn3cc[n+](CCCn4cc[n+](Cc5ccc6ccccc6c5)c4)c3)ccc2c1,IC50,NCI-H460 [1],20 µM
same,IC50,NCI-H1975,> 30 µM
same,IC50,HCC827,> 30 µM
same,IC50,A549 [2],22 µM
same,growth at 10 µM,A549 [3],62.3%
same,growth at 10 µM,EKVX [4],82.7%
same,growth at 10 µM,HOP-62 [5],67.2%
same,growth at 10 µM,HOP-92 [6],67.5%
same,growth at 10 µM,NCI-H226 [7],81.9%
same,growth at 10 µM,NCI-H23 [8],77.8%
same,growth at 10 µM,NCI-H322M [9],84.4%
same,growth at 10 µM,NCI-H460 [10],75.3%
same,growth at 10 µM,NCI-H522 [24],56.6%
